Data on seven compounds can be found in ChEMBL document CHEMBL1131463, “Identification and initial structure-activity relationships of (R)-5-(2-azetidinylmethoxy)-2-chloropyridine (ABT-594), a potent, orally active, non-opiate analgesic agent acting via neuronal nicotinic acetylcholine receptors” (J Med Chem, 1998).

A word on the EC50: it is the concentration at which the effect is half-maximal. One may read the Ki as the equilibrium dissociation constant of an inhibitor or competing ligand from its target.

The target in assay [1] is T1, Neuronal acetylcholine receptor subunit alpha-7 (Homo sapiens, UniProt P36544). As to the kind of experiment: Compound was evaluated for functional activation from channel currents at human Nicotinic acetylcholine receptor alpha-7 expressed in oocytes. The format is cell-based, Oocyte.
T1 sequence (P36544 whole entry): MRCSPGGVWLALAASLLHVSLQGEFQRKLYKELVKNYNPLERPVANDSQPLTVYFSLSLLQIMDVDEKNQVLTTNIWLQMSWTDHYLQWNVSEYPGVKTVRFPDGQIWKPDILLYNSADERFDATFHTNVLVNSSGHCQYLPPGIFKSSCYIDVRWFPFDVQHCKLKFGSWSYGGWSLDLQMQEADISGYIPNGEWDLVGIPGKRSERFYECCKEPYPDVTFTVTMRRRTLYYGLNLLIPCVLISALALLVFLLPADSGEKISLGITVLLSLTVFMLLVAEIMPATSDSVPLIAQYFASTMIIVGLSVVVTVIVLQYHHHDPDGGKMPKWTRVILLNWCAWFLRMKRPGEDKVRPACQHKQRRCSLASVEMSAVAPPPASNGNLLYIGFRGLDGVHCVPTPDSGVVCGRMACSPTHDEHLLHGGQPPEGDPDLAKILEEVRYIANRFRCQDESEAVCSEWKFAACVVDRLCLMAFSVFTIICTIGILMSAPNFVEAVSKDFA
For assay [2], the species on record is Mus musculus. Kind of assay: Compound was evaluated for the analgesic activity by mouse hotplate assay at the doses of 0.62 and 6.2; No significant effect observed at the doses tested. The format is functional, organism-based.
For assay [3], the target named is T2, Neuronal acetylcholine receptor subunit alpha-3 (Homo sapiens, UniProt P32297). As to the kind of experiment: Intrinsic activity against human sympathetic ganglionic type nAChRs in IMR-32 cells containing alpha-3 subtype. The format is functional, cell-based. An outline of the steps:
(§1)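 86Rb+ efflux measured in the human neuroblastoma line IMR-32 (ganglionic-like, α3-containing nAChRs). Intrinsic activity is the maximum response as percent of the response to 100 μM (S)-nicotine. Values are means ± SEM, n ≥ 3.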

The target of assay [4] is T1, Neuronal acetylcholine receptor subunit alpha-7. Kind of assay: Compound was evaluated for its ability to displace [125I]alpha-bungarotoxin (alpha-BgT) from K28 cells expressing human Nicotinic acetylcholine receptor alpha7. The format is cell-based. A digest of the protocol:
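Displacement of [125I]-α-bungarotoxin from K28 cells expressing human α7 homomers. Ki values are means ± SEM, n ≥ 3.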

Assay [5] has as its target T2, Neuronal acetylcholine receptor subunit alpha-3. Kind of assay: Functional activation of human sympathetic ganglionic type nAChRs in IMR-32 cells containing alpha-3 subtype. The format is cell-based. An outline of the steps: as §1
Assay [6] deals with Acetylcholine receptor subunit alpha (Torpedo californica, UniProt P02710). As to the kind of experiment: Compound was evaluated for its ability to displace [125 I]alpha-bungarotoxin (alpha-BgT) from torpedo alpha1-beta1-[…] electroplax. A digest of the protocol:
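Displacement of [125I]-α-bungarotoxin from Torpedo electroplax membranes (α1β1γδ). Ki values are means ± SEM, n ≥ 3.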

For assay [7], the target named is Neuronal acetylcholine receptor. As to the kind of experiment: Compound was evaluated for its ability to displace [3H]-cytisine binding from high-affinity Nicotinic acetylcholine receptor in rat brain (principally the alpha4-beta2 nAChR subtype). The format is tissue-based. An outline of the steps: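 Displacement of [3H]cytisine from rat whole-brain membranes, principally α4β2 sites.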

Assay [8] concerns Canis familiaris. As to the kind of experiment: Compound was evaluated for increase in diastolic blood pressure (BP) in dog at 10 nM/Kg when administered intravenously. The format is functional, Canis lupus familiaris, Artery. A digest of the protocol:
(§2)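 Male beagle dogs under pentobarbital anesthesia (35 mg/kg iv, then 5 mg/kg/h iv infusion), ventilated with room air. Blood pressure was recorded by a micromanometer catheter passed via the carotid artery into the left ventricle.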

The species named for assay [9] is Mus musculus. As to the kind of experiment: Minimum peroral effective dose for analgesic activity was determined by mouse hot plate assay. The format is functional. A digest of the protocol:
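Mouse hot plate at 55 °C with 8 mice per dose. Drug in 0.9% saline was given po, 10 mL/kg, 30 min before testing, over a range of 0.19–6.2 μmol/kg. MED is the lowest dose that increases latency to the tenth jump versus saline, with a 180 s cutoff.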
(In general: Hot-plate and tail-flick tests time the reaction to a heat stimulus.)

For another assay, the system named is K177 cell line. Kind of assay: Compound was evaluated for functional activation to [86Rb+] efflux from human K177 cells expressing recombinant alpha4-beta2 receptors. The format is cell-based. An outline of the steps: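 86Rb+ efflux measured from K177 cells expressing recombinant human α4β2 receptors. Intrinsic activity is given as percent of the maximal response to 100 μM (S)-nicotine. Values are means ± SEM, n ≥ 3.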

Assay [10] can be described thus: Compound was evaluated for functional activation to [86Rb+] efflux From human medulloblastoma cell line TE671 expressing recombinant alpha-1-beta-1-gamma delta receptors. The settings on record: TE-671. An outline of the steps:
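86Rb+ efflux measured from the human medulloblastoma line TE671. Intrinsic activity is given as percent of the maximal response to 1 mM (S)-nicotine. Values are means ± SEM, n ≥ 3.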

The test system of assay [11] is Canis familiaris. As to the kind of experiment: Compound was evaluated for increase in heart rate (HR) in dog at 10 nM/Kg when administered intravenously. The format is functional, Canis lupus familiaris. A digest of the protocol:
as §2

The subject of assay [12] is Mus musculus. As to the kind of experiment: Minimum intraperitoneal effective dose for abdominal constriction in mouse. The format is functional, Abdomen. An outline of the steps:
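Mice, 10 per dose group, received compound ip in 0.9% saline, 10 mL/kg, 30 min before ip phenyl-p-quinone (68 μmol/kg in 5% EtOH). Writhing was scored over a 10-min window starting 5 min after the irritant. The read-out was the reduction in the number of responders versus the saline group.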

For assay [13], the species on record is Mus musculus. As to the kind of experiment: Compound was evaluated for the analgesic activity by mouse hotplate assay at the doses of 0.062 and 0.62. The format is functional.
Assay [14] has as its target Neuronal acetylcholine receptor; alpha4/beta2 (Homo sapiens, UniProt P17787+P43681). As to the kind of experiment: Compound was evaluated for its ability to displace [3H]cytisine from K177 cells expressing human Nicotinic acetylcholine receptor alpha4-beta2. The format is cell-based. A digest of the protocol: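 Displacement of [3H]cytisine from K177 cells expressing human α4β2 nAChRs. Ki values are means ± SEM, n ≥ 3.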

For assay [15], the species on record is Mus musculus. As to the kind of experiment: Compound was evaluated for the analgesic activity by mouse hotplate assay at the dose 0.1; No significant effect observed at the doses tested. The format is functional, organism-based.

Calls of active or inactive are those of the source.

Sequence of Acetylcholine receptor subunit alpha (P02710 whole entry): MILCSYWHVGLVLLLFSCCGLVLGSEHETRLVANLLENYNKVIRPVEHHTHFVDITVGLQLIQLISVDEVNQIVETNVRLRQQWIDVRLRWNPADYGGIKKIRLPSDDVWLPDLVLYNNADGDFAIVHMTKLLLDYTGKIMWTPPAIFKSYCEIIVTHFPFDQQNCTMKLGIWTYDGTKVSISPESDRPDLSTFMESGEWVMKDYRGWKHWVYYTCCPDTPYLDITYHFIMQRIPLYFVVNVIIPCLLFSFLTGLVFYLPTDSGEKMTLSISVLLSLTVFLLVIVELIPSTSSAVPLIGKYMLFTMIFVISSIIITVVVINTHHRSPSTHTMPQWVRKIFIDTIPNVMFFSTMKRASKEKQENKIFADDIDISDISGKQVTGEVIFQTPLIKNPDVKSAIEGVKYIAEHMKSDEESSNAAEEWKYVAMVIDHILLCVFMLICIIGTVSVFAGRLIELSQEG
T2 sequence (P32297 whole entry): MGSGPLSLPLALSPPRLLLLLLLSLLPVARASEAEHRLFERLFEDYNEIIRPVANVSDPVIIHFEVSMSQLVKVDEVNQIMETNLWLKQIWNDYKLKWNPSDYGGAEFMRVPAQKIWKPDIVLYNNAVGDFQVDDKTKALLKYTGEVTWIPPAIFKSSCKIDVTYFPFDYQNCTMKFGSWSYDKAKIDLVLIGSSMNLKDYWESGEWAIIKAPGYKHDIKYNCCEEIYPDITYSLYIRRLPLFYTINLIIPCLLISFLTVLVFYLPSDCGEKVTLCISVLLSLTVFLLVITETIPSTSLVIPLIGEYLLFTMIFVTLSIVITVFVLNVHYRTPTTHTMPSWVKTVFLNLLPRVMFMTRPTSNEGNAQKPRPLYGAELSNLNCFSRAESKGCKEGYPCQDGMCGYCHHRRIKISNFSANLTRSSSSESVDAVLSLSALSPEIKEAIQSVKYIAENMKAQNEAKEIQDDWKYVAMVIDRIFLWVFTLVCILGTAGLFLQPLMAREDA
Sequence of Neuronal acetylcholine receptor; alpha4/beta2 (P17787 whole entry): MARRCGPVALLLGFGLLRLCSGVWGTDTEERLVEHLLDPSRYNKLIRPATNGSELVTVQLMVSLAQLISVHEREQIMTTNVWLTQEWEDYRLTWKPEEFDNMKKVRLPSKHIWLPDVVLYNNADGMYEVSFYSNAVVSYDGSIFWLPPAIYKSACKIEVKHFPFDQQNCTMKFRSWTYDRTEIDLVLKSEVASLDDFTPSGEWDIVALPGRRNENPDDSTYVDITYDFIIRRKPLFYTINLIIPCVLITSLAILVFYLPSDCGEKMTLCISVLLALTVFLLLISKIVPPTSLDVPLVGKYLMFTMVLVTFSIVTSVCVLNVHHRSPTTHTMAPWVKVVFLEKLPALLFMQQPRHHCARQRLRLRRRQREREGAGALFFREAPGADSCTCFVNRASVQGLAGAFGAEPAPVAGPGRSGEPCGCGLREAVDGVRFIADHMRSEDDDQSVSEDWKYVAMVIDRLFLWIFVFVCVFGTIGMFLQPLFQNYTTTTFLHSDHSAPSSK
Sequence of Neuronal acetylcholine receptor; alpha4/beta2 (P43681 whole entry): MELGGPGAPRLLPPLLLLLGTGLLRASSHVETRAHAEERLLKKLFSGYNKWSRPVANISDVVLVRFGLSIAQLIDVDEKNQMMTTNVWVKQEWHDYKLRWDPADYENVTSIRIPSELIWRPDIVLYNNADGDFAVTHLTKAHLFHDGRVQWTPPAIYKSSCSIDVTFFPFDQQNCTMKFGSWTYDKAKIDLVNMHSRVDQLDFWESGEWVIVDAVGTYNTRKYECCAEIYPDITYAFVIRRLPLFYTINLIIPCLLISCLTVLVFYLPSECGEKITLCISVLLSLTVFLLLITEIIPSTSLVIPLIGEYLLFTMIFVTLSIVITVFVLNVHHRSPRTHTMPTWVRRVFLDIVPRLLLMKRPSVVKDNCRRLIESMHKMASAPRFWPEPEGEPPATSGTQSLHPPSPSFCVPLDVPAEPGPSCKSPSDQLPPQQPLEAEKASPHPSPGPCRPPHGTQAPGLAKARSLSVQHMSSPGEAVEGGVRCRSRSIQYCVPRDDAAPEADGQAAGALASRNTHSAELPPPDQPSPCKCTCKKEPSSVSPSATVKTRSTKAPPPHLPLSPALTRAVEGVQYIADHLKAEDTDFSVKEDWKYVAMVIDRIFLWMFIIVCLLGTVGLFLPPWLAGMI

Consider `c1cncc(OC[C@H]2CCN2)c1`, for which the EC50 in assay [1] was found to be 36000 nM; in assay [5] it was 1100 nM. Also, the MED entry in the assay filed under Mus musculus [2] is “inactive”. In addition, the IA in assay [3] was found to be 116%. Also, the Ki in assay [4] turned out to be 1270 nM; in assay [6] it was 384 nM.

With `CN1CC[C@H]1COc1ccc(Cl)nc1`, the MED result in the assay listed under Mus musculus [2] is “inactive”. The compound further gave an IA in assay [3] of 43%. The EC50 in assay [5] came out at 28900 nM. Further, the Ki in [7] was 1.6 nM.

Take `Clc1ccc(OCC2CCN2)cn1` (single isomer, unassigned) [TEBANICLINE]: the BP in the assay on Canis familiaris [8] was found to be 23.2 mmHg. Also, the EC50 in assay [1] came to 56000 nM; with K177 cell line (k177), 270 nM; in assay [10] it was 36000 nM; in [5], 200 nM. The same compound displayed an IA in [3] of 116%. Also, the MED was determined as 6.2 µM/kg in the assay filed under Mus musculus [9], 0.19 µM/kg with Mus musculus [12] and 0.62 µM/kg in the assay listed under Mus musculus [13]. Further, the Ki in assay [4] came out at 2060 nM; in [7], 0.04 nM; in [14], 0.055 nM; in assay [6] it was 10000 nM. Besides, the HR with Canis familiaris [11] stood at 7.8 beats min-1.

On to `Clc1ccc(OC[C@H]2CCCN2)cn1`, for which, in the assay filed under Mus musculus [2], the MED entry was “inactive”. In assay [3], this compound displayed an IA of 110%. Besides, in assay [5], the response was half-maximal at 500 nM (EC50). Further, in assay [7], the Ki was found to be 0.09 nM.

For `c1cncc(OC[C@@H]2CCN2)c1`, the MED result in the assay listed under Mus musculus [2] was “inactive”. In addition, the IA in assay [3] was 113%. Moreover, the EC50 came out at 700 nM in the assay with K177 cell line (Homo sapiens, K177) and 700 nM in [5]. In addition, the Ki was found to be 0.04 nM in assay [14] and 314 nM in [6].

For `Clc1ccc(OC[C@@H]2CCCN2)cn1`, in the assay filed under Mus musculus [2], the MED entry was “inactive”. This compound showed an IA in [3] of 104%. The compound further gave an EC50 in assay [5] of 1190 nM. In assay [7], this compound showed a Ki of 0.45 nM.

Take `Clc1ccc(C2CC3CCC2N3)cn1` (racemic): in assay [3], the IA was found to be 156%. Besides, the MED result in the assay listed under Mus musculus [15] was “inactive”.
